{"source": "paper PMC4467258", "about": "(Clinical Pharmacology in Drug Development, 2014)", "key": {"[1]": {"type": "in vivo, human", "settings": "for AUC(0-inf): AUC0−∞; for Tmax: median (range)", "procedure,_shortened": "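Open-label, randomized 4-period crossover in healthy adults (18–65 y, ≥40 kg). Each received single 1500-mg free-base-equivalent doses: 60-min IV mesylate infusion, tablet fasted or after a 490-calorie moderate-fat meal, and oral mesylate solution fasted, with 3-day washouts. Plasma sampled predose to 72 h; LC-MS/MS (5–5000 ng/mL). Noncompartmental analysis; bioavailability from oral vs IV AUC0−∞; log-transformed mixed-effects model; CVw from residual MSE.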"}, "Solubility": {"assay": "Solubility", "type": "physicochemical"}, "[2]": {"assay": "Biopharmaceutics Classification System characteristics", "type": "physicochemical", "settings": "high permeability and poor solubility; no official regulatory decision yet"}, "[3]": {"settings": "cited from earlier work"}, "Safety and tolerability": {"assay": "Safety and tolerability", "type": "in vivo, human", "procedure,_shortened": "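Open-label, randomized, 4-period balanced crossover in healthy adults (18–65 years, ≥40 kg; women of non-childbearing potential only). Single 1500-mg (free base equivalent) dose of test compound (peptide deformylase inhibitor) as IV mesylate salt solution, 60-minute infusion, fasted; 3-day washout between periods. Safety from observed AEs and changes over time in hematology, clinical chemistry, urinalysis, vital signs and ECGs, summarized descriptively.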"}, "[4]": {"settings": "Fed to fasted, free base tablet"}, "[5]": {"settings": "human, plasma, oral, 1500 mg, mean (SD), 1500-mg free base tablet, fasted state"}, "[6]": {"settings": "human, plasma, po, 1500 mg, mean (SD), 1500-mg oral MS solution, fasted state"}}, "note": "“And” between values parts separate entries of the source, which are not always exact repeats. Identical values can stand only once. Like-named read-outs stand apart in the source and are kept apart here. Marks after values point to notes of the source that are not given here.", "data": [{"smiles": "Cc1nc(NNC(=O)[C@H](CC2CCCC2)CN(O)C=O)c(F)c(N2CCN3CCOC[C@@H]3C2)n1", "note": "[GSK1322322]", "values": [{"measurement": "Relative bioavailability, ratio of geometric least square mean Cmax (90% CI)", "setting": "[1]; Fasted to MS", "value": "0.57 (0.48, 0.69)"}, {"measurement": "Tmax estimated median difference (90% CI)", "setting": "[1]; Fasted to MS", "value": "0.13 (0.00, 0.37) ^c h"}, {"measurement": "Relative bioavailability, ratio of geometric least square mean AUC0−∞ (90% CI)", "setting": "[1]; Fasted to MS (free base tablet fasted vs oral MS solution)", "value": "0.62 (0.56, 0.69)"}, {"measurement": "Relative bioavailability, ratio of geometric least square mean Cmax (90% CI)", "setting": "[1]; Fed to MS", "value": "0.57 (0.47, 0.68)"}, {"measurement": "Tmax estimated median difference (90% CI)", "setting": "[1]; Fed to MS", "value": "0.99 (0.63, 1.74) ^d h"}, {"measurement": "Relative bioavailability, ratio of geometric least square mean AUC0−∞ (90% CI)", "setting": "[1]; Fed to MS (free base tablet fed vs oral MS solution)", "value": "0.84 (0.76, 0.94)"}, {"measurement": "Food effect, ratio of geometric least square mean AUC0−∞ (90% CI)", "setting": "[1]; [4]", "value": "1.36 (1.22, 1.51)"}, {"measurement": "Food effect, ratio of geometric least square mean Cmax (90% CI)", "setting": "[1]; [4]", "value": "0.99 (0.82, 1.18)"}, {"measurement": "Tmax estimated median difference (90% CI)", "setting": "[1]; [4]", "value": "0.88 (0.50, 1.25) ^e h"}, {"measurement": "Relative bioavailability", "setting": "[1]; free base tablet after a meal vs fasted state", "value": 136, "unit": "%"}, {"measurement": "Absolute bioavailability, ratio of geometric least square mean AUC0−∞ (90% CI)", "setting": "[1]; free base tablet fasted vs IV, 1500 mg", "value": "0.57 (0.51, 0.63)"}, {"measurement": "Relative bioavailability", "setting": "[1]; free base tablet fasted vs oral mesylate salt solution fasted", "value": 62, "unit": "%"}, {"measurement": "Absolute bioavailability, ratio of geometric least square mean AUC0−∞ (90% CI)", "setting": "[1]; free base tablet fed vs IV, 1500 mg", "value": "0.77 (0.69, 0.86)"}, {"measurement": "Relative bioavailability", "setting": "[1]; free base tablet fed vs oral mesylate salt solution fasted", "value": 84, "unit": "%"}, {"measurement": "Increase in AUC0−∞ with food", "setting": "[1]; free base tablet, fed vs fasted state, moderate-fat/calorie meal", "value": 36, "unit": "%"}, {"measurement": "Vd", "setting": "[1]; human, plasma, iv, 1500 mg", "value": 69.2, "unit": "L"}, {"measurement": "clearance", "setting": "[1]; human, plasma, iv, 1500 mg", "value": 367, "unit": "mL/min"}, {"measurement": "AUC(0-inf)", "setting": "[1]; human, plasma, iv, 1500 mg, mean (SD), 1500-mg IV MS solution, 60-minute infusion", "value": 75400, "unit": "ng·h/mL"}, {"measurement": "Cmax", "setting": "[1]; human, plasma, iv, 1500 mg, mean (SD), 1500-mg IV MS solution", "value": 28600, "unit": "ng/mL"}, {"measurement": "Tmax", "setting": "[1]; human, plasma, iv, 1500 mg, 1500-mg IV MS solution", "value": 1, "unit": "h"}, {"measurement": "half-life", "setting": "[1]; human, plasma, iv, 1500 mg, t1/2, mean (SD), 1500-mg IV MS solution", "value": 10.3, "unit": "h"}, {"measurement": "AUC(0-inf)", "setting": "[1]; [5]", "value": 46100, "unit": "ng·h/mL"}, {"measurement": "AUC(0-inf)", "setting": "[1]; human, plasma, oral, 1500 mg, mean (SD), 1500-mg free base tablet, fed state (moderate-fat/calorie meal)", "value": 58900, "unit": "ng·h/mL"}, {"measurement": "Cmax", "setting": "[1]; [5]", "value": 17100, "unit": "ng/mL"}, {"measurement": "Cmax", "setting": "[1]; human, plasma, oral, 1500 mg, mean (SD), 1500-mg free base tablet, fed state", "value": 15500, "unit": "ng/mL"}, {"measurement": "Tmax", "setting": "[1]; human, plasma, oral, 1500 mg, 1500-mg free base tablet, fasted state", "value": 0.5, "unit": "h"}, {"measurement": "Tmax", "setting": "[1]; human, plasma, oral, 1500 mg, 1500-mg free base tablet, fed state", "value": 1.5, "unit": "h"}, {"measurement": "half-life", "setting": "[1]; human, plasma, oral, 1500 mg, t1/2, mean (SD), 1500-mg free base tablet, fasted state", "value": 9.4, "unit": "h"}, {"measurement": "half-life", "setting": "[1]; human, plasma, oral, 1500 mg, t1/2, mean (SD), 1500-mg free base tablet, fed state", "value": 8.7, "unit": "h"}, {"measurement": "half-life", "setting": "[1]; human, plasma, other: IV or oral, 1500 mg, t1/2, range of means after single-dose IV or oral administration", "value": "8.7 to 10.3", "unit": "h"}, {"measurement": "AUC(0-inf)", "setting": "[1]; [6]", "value": 69700, "unit": "ng·h/mL"}, {"measurement": "Cmax", "setting": "[1]; [6]", "value": 25800, "unit": "ng/mL"}, {"measurement": "Tmax", "setting": "[1]; human, plasma, po, 1500 mg, 1500-mg oral MS solution, fasted state", "value": 0.5, "unit": "h"}, {"measurement": "half-life", "setting": "[1]; human, plasma, po, 1500 mg, t1/2, mean (SD), 1500-mg oral MS solution, fasted state", "value": 9.6, "unit": "h"}, {"measurement": "Varea", "setting": "[1]; mean (SD), 1500-mg IV MS solution", "value": "317.2 (131.5) L"}, {"measurement": "CL/F", "setting": "[1]; mean (SD), 1500-mg free base tablet, fasted state", "value": "42.6 (26.6) L/h"}, {"measurement": "CL/F", "setting": "[1]; mean (SD), 1500-mg free base tablet, fed state", "value": "28.4 (9.0) L/h"}, {"measurement": "CL/F", "setting": "[1]; mean (SD), 1500-mg oral MS solution, fasted state", "value": "23.8 (7.3) L/h"}, {"measurement": "Absolute bioavailability, ratio of geometric least square mean AUC0−∞ (90% CI)", "setting": "[1]; oral MS solution fasted vs IV, 1500 mg", "value": "0.92 (0.82, 1.02)"}, {"measurement": "CVw (within coefficient of variation) of AUC0−∞", "setting": "[1]; pooled across regimens", "value": 22, "unit": "%"}, {"measurement": "CVw (within coefficient of variation) of Cmax", "setting": "[1]; pooled across regimens", "value": "39% and 38.7%"}, {"measurement": "solubility", "setting": "Solubility; fasted state-simulated intestinal fluid, pH 6.5, fassif", "value": "~0.5", "unit": "mg/mL"}, {"measurement": "solubility", "setting": "Solubility; pH 3.5", "value": 40, "unit": "mg/mL"}, {"measurement": "Biopharmaceutics Classification System class", "setting": "[2]", "value": "Class 2"}, {"measurement": "Relative bioavailability fed vs fasted", "setting": "[3]; free base tablet 1000 mg", "value": 119, "unit": "%"}, {"measurement": "Cmax", "setting": "[3]; single 1500-mg IV dose, first-time-in-human IV study", "value": 25500, "unit": "ng/mL"}, {"measurement": "Absolute bioavailability", "setting": "[3]; tablet formulation 1500 mg, previous phase I study", "value": 56, "unit": "%"}, {"measurement": "Withdrawal because of a drug-related AE (bronchospasm)", "setting": "Safety and tolerability; IV 1500 mg, period 3", "value": "One volunteer was withdrawn"}, {"measurement": "Vital signs, chemistry, or hematology data", "setting": "Safety and tolerability; all treatments", "value": "No apparent trends or changes from baseline"}, {"measurement": "Intensity of adverse events", "setting": "Safety and tolerability; all treatments, single 1500-mg doses", "value": "mild-to-moderate"}, {"measurement": "Volunteers with an AE per treatment", "setting": "Safety and tolerability; range across the four treatments", "value": "42–65%"}]}]}
